The source of these data is ChEMBL document CHEMBL1909621, “Synthesis and biological evaluation of novel nitrogen- and sulfur-containing hetero-1,4-naphthoquinones as potent antifungal and antibacterial agents” (2011).

In brackets after ≈: the same amount, converted by molar mass. Activity calls are given as the source filed them.

Holding throughout (type): functional
The test system of assay [1] is Staphylococcus aureus. As to the kind of experiment: Antibacterial activity against Staphylococcus aureus 209-P at 0.5% after 24 hrs by diffusion technique.
Assay [2] concerns Staphylococcus aureus. Description: Antibacterial activity against Staphylococcus aureus 209-P after 24 to 72 hrs by serial dilution technique.
For assay [3], the system named is Escherichia coli. As to the kind of experiment: Antibacterial activity against Escherichia coli B-906 at 0.1% after 24 hrs by diffusion technique.
The subject of assay [4] is Mycobacterium. Description: Antibacterial activity against Mycobacterium luteum b-917 at 0.5% after 24 hrs by diffusion technique.
Assay [5] relates to Staphylococcus aureus. As to the kind of experiment: Antibacterial activity against Staphylococcus aureus 209-P at 0.1% after 24 hrs by diffusion technique.
Assay [6] has as its system Aspergillus niger. As to the kind of experiment: Antifungal activity against Aspergillus niger F-1119 at 0.1% after 48 to 72 hrs by diffusion technique. The method in brief: (§1)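 Fungi. Disk diffusion: 10⁹ spores (cells)/1 mL inoculum. Incubated 48–72 h at 28–30 °C. Zone around disk measured, with a nystatin control disk. Serial dilution: compounds dissolved in DMSO and diluted into wort agar, then inoculated. Incubated at 30 °C for 24–72 h. MIC recorded.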

Assay [7] deals with Aspergillus niger. As to the kind of experiment: Antifungal activity against Aspergillus niger F-1119 after 24 to 72 hrs by serial dilution technique. The method in brief: as §1
For assay [8], the system named is Mycobacterium. As to the kind of experiment: Antibacterial activity against Mycobacterium luteum b-917 after 24 to 72 hrs by serial dilution technique.
Assay [9] deals with Yamadazyma tenuis. Description: Antifungal activity against Candida tenuis VKM Y-70 at 0.5% after 48 to 72 hrs by diffusion technique. In short, it runs like this:
as §1

The subject of assay [10] is Escherichia coli. As to the kind of experiment: Antibacterial activity against Escherichia coli B-906 at 0.5% after 24 hrs by diffusion technique.
The subject of assay [11] is Escherichia coli. Description: Antibacterial activity against Escherichia coli B-906 after 24 to 72 hrs by serial dilution technique.
Assay [12] concerns Yamadazyma tenuis. As to the kind of experiment: Antifungal activity against Candida tenuis VKM Y-70 after 24 to 72 hrs by serial dilution technique. In short, it runs like this:
as §1

The test system of assay [13] is Aspergillus niger. Description: Antifungal activity against Aspergillus niger F-1119 at 0.5% after 48 to 72 hrs by diffusion technique. In short, it runs like this: as §1
In assay [14] the test system is Mycobacterium. As to the kind of experiment: Antibacterial activity against Mycobacterium luteum b-917 at 0.1% after 24 hrs by diffusion technique.
The subject of assay [15] is Yamadazyma tenuis. As to the kind of experiment: Antifungal activity against Candida tenuis VKM Y-70 at 0.1% after 48 to 72 hrs by diffusion technique. The method in brief:
as §1

For the compound `Cc1cc(C)c(CSC2=C(SCc3c(C)cc(C)cc3C)C(=O)c3ccccc3C2=O)c(C)c1`, the “diameter of the inhibition zone (DIZ)” value in the assay with Staphylococcus aureus [1], with Escherichia coli [3], in the assay with Mycobacterium [4], in the assay with Staphylococcus aureus [5], in the assay on Aspergillus niger [6] and with Yamadazyma tenuis [9] was 0 mm each time. Further, the “diameter of the inhibition zone (DIZ)” value with Escherichia coli [10], in the assay with Aspergillus niger [13], in the assay with Mycobacterium [14] and in the assay with Yamadazyma tenuis [15] was 0 mm each time. Besides, the inhibition result with Staphylococcus aureus [2], with Aspergillus niger [7], in the assay on Mycobacterium [8] and in the assay on Escherichia coli [11] was “inactive” each time. Besides, in the assay with Yamadazyma tenuis [12], inhibition of growth (MIC) required 125 µg/mL (≈ 257 µM).

On to `O=C1C(SCCCCCCCCCO)=C(SCCCCCCCCCO)C(=O)c2ccccc21`, for which the “diameter of the inhibition zone (DIZ)” value in the assay on Staphylococcus aureus [1], in the assay on Escherichia coli [3], in the assay on Mycobacterium [4], in the assay on Staphylococcus aureus [5], in the assay with Aspergillus niger [6] and in the assay with Yamadazyma tenuis [9] was 0 mm each time. For the same compound, the “diameter of the inhibition zone (DIZ)” value with Escherichia coli [10] is listed as 0 mm; in the assay with Aspergillus niger [13] it was 6 mm; in the assay with Mycobacterium [14] it was 0 mm; with Yamadazyma tenuis [15], 0 mm. The MIC (in general, the smallest concentration in the dilution series that meets the test's criterion for growth inhibition) against Staphylococcus aureus [2] amounted to 250 µg/mL (≈ 493 µM). Also, the inhibition result with Aspergillus niger [7], with Escherichia coli [11] and in the assay on Yamadazyma tenuis [12] was “inactive” throughout.

For the compound `O=C1C(Sc2ncccn2)=C(Sc2ncccn2)C(=O)c2ccccc21`, the “diameter of the inhibition zone (DIZ)” value in the assay on Staphylococcus aureus [1] came to 9 mm; in the assay with Escherichia coli [3], 0 mm; in the assay with Mycobacterium [4], 11.7 mm; with Staphylococcus aureus [5] it was 6 mm; with Aspergillus niger [6] it was 7 mm; with Yamadazyma tenuis [9] it was 7 mm. For the same compound, the “diameter of the inhibition zone (DIZ)” value turned out to be 0 mm with Escherichia coli [10], 9 mm with Aspergillus niger [13], 6.7 mm in the assay on Mycobacterium [14] and 6 mm in the assay on Yamadazyma tenuis [15]. Also, the MIC against Staphylococcus aureus [2] turned out to be 62.5 µg/mL (≈ 165 µM); against Aspergillus niger [7] it was 500 µg/mL (≈ 1320 µM); in the assay with Mycobacterium [8], 500 µg/mL (≈ 1320 µM); against Yamadazyma tenuis [12], 125 µg/mL (≈ 330 µM).

For `O=C1C(SCc2ccco2)=C(SCc2ccco2)C(=O)c2ccccc21`, the “diameter of the inhibition zone (DIZ)” value in the assay on Staphylococcus aureus [1] turned out to be 7 mm; in the assay with Escherichia coli [3] it was 0 mm; in the assay on Mycobacterium [4], 10.4 mm; with Staphylococcus aureus [5], 0 mm; in the assay on Aspergillus niger [6], 8 mm; in the assay with Yamadazyma tenuis [9], 0 mm. Also, the “diameter of the inhibition zone (DIZ)” value was determined as 0 mm in the assay on Escherichia coli [10], 10 mm in the assay on Aspergillus niger [13], 7.7 mm with Mycobacterium [14] and 0 mm in the assay with Yamadazyma tenuis [15]. Also, the inhibition entry in the assay on Staphylococcus aureus [2] and in the assay with Escherichia coli [11] was “inactive” in each case. For the same compound, the MIC in the assay with Aspergillus niger [7] was determined as 62.5 µg/mL (≈ 163 µM); with Yamadazyma tenuis [12], 15.6 µg/mL (≈ 40.8 µM).

On to `CN[C@H](CC(C)C)C(=O)N[C@H]1C(=O)N[C@@H](CC(N)=O)C(=O)N[C@H]2C(=O)N[C@H]3C(=O)N[C@H](C(=O)N[C@H](C(=O)O)c4cc(O)cc(O)c4-c4cc3ccc4O)[C@H](O)c3ccc(c(Cl)c3)Oc3cc2cc(c3O[C@@H]2O[C@H](CO)[C@@H](O)[C@H](O)[C@H]2O[C@H]2C[C@](C)(N)[C@H](O)[C@H](C)O2)Oc2ccc(cc2Cl)[C@H]1O` [VANCOMYCIN], for which the figures for the “diameter of the inhibition zone (DIZ)” value in the assay with Escherichia coli [3], in the assay on Staphylococcus aureus [5] and in the assay with Mycobacterium [14] were 14 mm, 15 mm and 18 mm, respectively.

As to NYSTATIN, the inhibition zone (IZ) in the assay with Yamadazyma tenuis [15] is 19 mm.
